From ChEMBL document CHEMBL5724801, “EUbOPEN Chemogenomics Library - Multiplex” (2024)
“And” between values parts separate entries of the source, which are not always exact repeats. Equal values may be shown once.

System: U2OS
Assay: Multiplex assay against U2OS
Format: toxicity, cell-based
Conditions: human
Outline: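 On a CQ1 microscope at 37°C and 5% CO2, live cells were imaged after compound addition. They had been stained at seeding with Hoechst33342, BioTracker Green Microtubule Cytoskeleton Dye, MitoTracker Red and Annexin V Alexa Fluor 680. CellPathfinder machine-learning gating assigned cells to Hoechst high-intensity objects or normal cells, normal cells to healthy, pyknosed or fragmented nuclei, and pyknosed cells to mitotic or apoptotic. Tubulin, mitochondrial-mass and membrane-permeability phenotypes are per cents of healthy-nucleus cells.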

[1] = 12 h, 1 µM, compound concentration 1 uM
[2] = 12 h, 10 µM, compound concentration 10 uM
[3] = 24 h, 1 µM, compound concentration 1 uM
[4] = 24 h, 10 µM, compound concentration 10 uM
[5] = 48 h, 1 µM, compound concentration 1 uM
[6] = 48 h, 10 µM, compound concentration 10 uM

CC(C)CNc1nc(N2CCN(CC3CCCOC3)CC2)ncc1C(=O)NCc1ccccc1 (stereo unspecified)
Population Apoptotic (%) [1]: 35.29% and 54.55%
Population Fragmented Nuclei (%) [1]: 1.32% and 3.94%
Population Healthy Nuclei (%) [1]: 85.22% and 78.74%
Population Hoechst High Intensity Objects (%) [1]: 0%
Population Membrane Permeable-Phenotype (%) [1]: 0.93% and 5%
Population Mitotic Cells (%) [1]: 64.71% and 45.45%
Population Normal (%) [1]: 100%
Population Pyknosed Nuclei (%) [1]: 13.46% and 17.32%
Population Tubulin-Different-Phenotype (%) [1]: 3.1% and 1%
Total Cell Count [1]: 379 and 127
Population Apoptotic (%) [2]: 51.14% and 36.59%
Population Fragmented Nuclei (%) [2]: 1.76% and 7.28%
Population Healthy Nuclei (%) [2]: 72.35% and 65.56%
Population Hoechst High Intensity Objects (%) [2]: 0%
Population Membrane Permeable-Phenotype (%) [2]: 22.36% and 30.3%
Population Mitochondria Different-Phenotype (%) [2]: 72.36% and 89.9%
Population Mitotic Cells (%) [2]: 48.86% and 63.41%
Population Normal (%) [2]: 100%
Population Pyknosed Nuclei (%) [2]: 25.88% and 27.15%
Population Tubulin-Different-Phenotype (%) [2]: 97.15% and 94.95%
Total Cell Count [2]: 340 and 151
Population Apoptotic (%) [3]: 43.1% and 31.82%
Population Fragmented Nuclei (%) [3]: 1.29% and 7.91%
Population Healthy Nuclei (%) [3]: 86.27% and 76.26%
Population Hoechst High Intensity Objects (%) [3]: 0.21% and 0%
Population Membrane Permeable-Phenotype (%) [3]: 2.49% and 9.43%
Population Mitotic Cells (%) [3]: 56.9% and 68.18%
Population Normal (%) [3]: 99.79% and 100%
Population Pyknosed Nuclei (%) [3]: 12.45% and 15.83%
Population Tubulin-Different-Phenotype (%) [3]: 3.98% and 4.72%
Population Apoptotic (%) [4]: 71.3% and 64%
Population Fragmented Nuclei (%) [4]: 3.28% and 4.55%
Population Healthy Nuclei (%) [4]: 67.21% and 62.99%
Population Hoechst High Intensity Objects (%) [4]: 0%
Population Membrane Permeable-Phenotype (%) [4]: 17.07% and 18.56%
Population Mitochondria Different-Phenotype (%) [4]: 81.3% and 91.75%
Population Mitotic Cells (%) [4]: 28.7% and 36%
Population Normal (%) [4]: 100%
Population Pyknosed Nuclei (%) [4]: 29.51% and 32.47%
Population Tubulin-Different-Phenotype (%) [4]: 97.15% and 93.81%
Total Cell Count [4]: 366 and 154
Population Apoptotic (%) [5]: 58.06% and 46.43%
Population Fragmented Nuclei (%) [5]: 2.14% and 3.47%
Population Healthy Nuclei (%) [5]: 86.13% and 80.35%
Population Hoechst High Intensity Objects (%) [5]: 0%
Population Membrane Permeable-Phenotype (%) [5]: 1.02% and 4.32%
Population Mitotic Cells (%) [5]: 41.94% and 53.57%
Population Normal (%) [5]: 100%
Population Pyknosed Nuclei (%) [5]: 11.73% and 16.18%
Population Tubulin-Different-Phenotype (%) [5]: 2.64% and 6.47%
Population Apoptotic (%) [6]: 80.41% and 90%
Population Fragmented Nuclei (%) [6]: 7.04% and 6.08%
Population Healthy Nuclei (%) [6]: 55.78% and 60.14%
Population Hoechst High Intensity Objects (%) [6]: 0%
Population Membrane Permeable-Phenotype (%) [6]: 13.06% and 17.98%
Population Mitochondria Different-Phenotype (%) [6]: 79.28% and 93.26%
Population Mitotic Cells (%) [6]: 19.59% and 10%
Population Normal (%) [6]: 100%
Population Pyknosed Nuclei (%) [6]: 37.19% and 33.78%
Population Tubulin-Different-Phenotype (%) [6]: 96.4% and 88.76%
Total Cell Count [6]: 398 and 148
